According to PubChem BioAssay:
Activity calls are given as the source filed them.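 How the source made its calls, unless noted: active means Her2 level under about 52% in both replicate screens, with viability over 70% of control (limit read from the data); inconclusive means Her2 under the limit in one screen only, or viability under 70%; inactive means Her2 level above the set limit.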

How the values were obtained:
[1] = Her2 expression decrease, cell viability multiplex – SKBR3 breast tumor cells, AlphaScreen, ATP viability, primary screen (AID 461); conditions: SKBR3 Her2 protein level, 18-24 h, measured here: SKBR3 viability, ATP luminescence, at 10 µM;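 on Her2 level: lower value means less Her2 protein in the cells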;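 on viability: percent of carrier control wells set as 100% viability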
[2] = target: Receptor tyrosine-protein kinase erbB-2 (Homo sapiens) (UniProt P04626); assay: as above; conditions: 18-24 h, at 10 µM, stronger effect = lower value
[3] = reduced viability of SK-BR-3 breast cancer cells – cell-based, 24 h, human, pilot screen (AID 572;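 active means viability at or below 10% of carrier control in both of two separate runs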;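 further: compound exposure lasted between 18 and 24 h rather than exactly 24 h; 100% = carrier-treated control wells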); conditions: SK-BR-3 viability, CellTiter-Glo luminescence, at 10 µM, stronger effect = lower value
[4] = HUVEC growth inhibition – cell-based, human, primary screen (AID 575;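 active means viability at or below 30% in both replicate assays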;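 further: 100% = median of untreated cell wells with 0.1% DMSO on each plate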); conditions: HUVEC proliferation, CellTiter-Glo luminescence, 72 h; at 10 µM; stronger effect = lower value
In short: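 Test system: primary human umbilical vein endothelial cells. Quantity: 1250 cells/well. Compound: single 10 µM dose, 0.1% DMSO, from 5x medium stock. Timing: 72 h treatment at 37 °C. Detection: ATP-based CellTiter-Glo luminescent read. Benchmarks: vehicle and MePR control wells. Format: 384-well plates coated with collagen.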

[5] = H69AR cell proliferation blockers – human, duplicate replicates, primary screen (AID 580;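 active means viability at or under a set limit in both replicates, limit being median viability minus 3 SD, cut at about 48% in these data, passing the limit was not always enough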;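 further: 100% = mean luminescence of untreated wells and 0% = no signal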); conditions: H69AR lung tumor cells viability, ATP luminescence, 72 h; at 10 µM; stronger effect = lower value
[6] = MRP1 drug-resistance reversers in H69AR cells – cell-based, doxorubicin co-treatment, pilot screen (AID 601;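 active means viability loss from added drug above about 55%, and viability with drug at most 40%, in both replicates, limit read from the data, passing the limit was not always enough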); conditions: CellTiter-Glo, 72 h, at 10 µM; for differential viability (reversal): stronger effect = higher value
[7] = yeast transport mutant growth inhibition pilot in 384-well plates, post-Golgi transport modulator project (AID 636; in the data active means inhibition above about 31%); conditions: absorbance 615 nm, about 18 h, stronger effect = higher value
[8] = growth suppression of yeast trafficking mutant, preliminary HTS, modulators of trafficking downstream of Golgi apparatus project, 1536-format plate, OD 615 nm (AID 637; in the data active means inhibition above about 30%); conditions: yeast transport mutant growth, absorbance 615 nm, 18 h; stronger effect = higher value
[9] = H69AR cells + 2 uM doxorubicin, measured here: viability with 2 uM doxorubicin, stronger effect = lower value
[10] = H69AR cells, compound alone cytotoxicity

Sequence of Receptor tyrosine-protein kinase erbB-2 (Homo sapiens) (P04626 whole entry, looked up): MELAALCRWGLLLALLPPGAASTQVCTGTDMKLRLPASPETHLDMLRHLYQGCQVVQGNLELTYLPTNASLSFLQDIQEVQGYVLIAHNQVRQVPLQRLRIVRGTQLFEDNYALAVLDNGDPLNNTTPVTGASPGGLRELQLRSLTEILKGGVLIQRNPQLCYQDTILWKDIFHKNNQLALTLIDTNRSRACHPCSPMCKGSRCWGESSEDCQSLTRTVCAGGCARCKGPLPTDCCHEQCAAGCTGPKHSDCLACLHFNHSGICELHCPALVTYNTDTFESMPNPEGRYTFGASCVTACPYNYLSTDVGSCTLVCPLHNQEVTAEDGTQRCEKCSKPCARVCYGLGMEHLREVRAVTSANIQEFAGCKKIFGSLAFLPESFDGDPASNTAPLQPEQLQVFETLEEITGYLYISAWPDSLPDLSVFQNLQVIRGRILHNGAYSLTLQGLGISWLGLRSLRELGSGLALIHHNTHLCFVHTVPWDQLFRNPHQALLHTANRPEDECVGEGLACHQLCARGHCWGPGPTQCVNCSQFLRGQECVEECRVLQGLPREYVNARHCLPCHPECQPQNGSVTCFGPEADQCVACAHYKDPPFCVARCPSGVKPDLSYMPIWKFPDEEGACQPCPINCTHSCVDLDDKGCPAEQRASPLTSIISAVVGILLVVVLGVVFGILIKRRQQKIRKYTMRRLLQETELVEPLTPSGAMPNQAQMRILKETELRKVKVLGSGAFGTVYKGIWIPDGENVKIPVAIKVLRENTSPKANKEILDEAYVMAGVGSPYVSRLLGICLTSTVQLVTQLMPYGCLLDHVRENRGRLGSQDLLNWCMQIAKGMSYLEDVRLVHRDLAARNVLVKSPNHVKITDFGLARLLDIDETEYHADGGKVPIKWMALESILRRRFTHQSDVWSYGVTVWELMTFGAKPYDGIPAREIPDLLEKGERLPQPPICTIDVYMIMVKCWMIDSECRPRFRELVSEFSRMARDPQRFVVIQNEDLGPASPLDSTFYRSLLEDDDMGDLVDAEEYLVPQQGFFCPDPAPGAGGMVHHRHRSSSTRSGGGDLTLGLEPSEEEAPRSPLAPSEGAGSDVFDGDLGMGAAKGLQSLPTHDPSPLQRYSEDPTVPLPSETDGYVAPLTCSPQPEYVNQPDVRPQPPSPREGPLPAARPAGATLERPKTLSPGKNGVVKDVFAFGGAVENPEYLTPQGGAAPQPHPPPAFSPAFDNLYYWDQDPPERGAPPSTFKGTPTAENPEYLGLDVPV

Compound	viability [1]	Her2 level [2]	viability [3]	viability [4]	viability [5]	differential viability (reversal) ([6]; H69AR cells + 2 uM doxorubicin)	viability [6, 9]	viability [6, 10]	inhibition [7]	inhibition [8]
CC(C(=O)NCc1cccnc1)N1C(=O)c2ccccc2C1=O (stereo not given)	103%	97% (inactive)	103% (inactive)	99.9% (inactive)	93.7% (inactive)	-3.79% (inactive)	97.5%	93.7%	-3.03% (inactive)	-4.36% (inactive)
CCOC(=O)C1=C(C)NC2=C(C(=O)CC(C)(C)C2)C1c1ccc(N(C)C)cc1 (stereo not given)	93%	116% (inactive)	93% (inactive)	87% (inactive)	94.3% (inactive)	-2.37% (inactive)	96.6%	94.3%	1.3% (inactive)	-5.9% (inactive)
COc1ccc(CNc2nc(SCC(=O)NCc3ccco3)nc3ccccc23)cc1	80%	90.5% (inactive)	80% (inactive)	84.6% (inactive)	94.4% (inactive)	17.6% (inactive)	76.7%	94.4%	-3.6% (inactive)	-4.26% (inactive)
COc1ccc(N(C(=O)c2ccco2)S(=O)(=O)c2cc(OC)ccc2OC)cc1	102%	84.5% (inactive)	102% (inactive)	81% (inactive)	72.2% (inactive)	-25.7% (inactive)	97.9%	72.2%	-1.84% (inactive)	4.17% (inactive)
CCCCOc1ccccc1C(=O)NCCCC(=O)O	92.5%	80.5% (inactive)	92.5% (inactive)	95.4% (inactive)	87.1% (inactive)	7.52% (inactive)	79.6%	87.1%	-4.08% (inactive)	-0.55% (inactive)
CCN1CCc2c(C#N)c(N3CCOCC3)nc(NCc3ccccc3)c2C1	84.5%	88% (inactive)	84.5% (inactive)	88.4% (inactive)	81.3% (inactive)	3.46% (inactive)	77.8%	81.3%	-6.03% (inactive)	-4.76% (inactive)
COc1ccc(C)cc1NS(=O)(=O)c1ccc(NS(=O)(=O)c2ccc(NC(C)=O)cc2)cc1	128%	104% (inactive)	128% (inactive)	94.9% (inactive)	93.5% (inactive)	4.67% (inactive)	88.9%	93.5%	-6.67% (inactive)	1.29% (inactive)
CCC(NS(=O)(=O)c1ccc(C)cc1)C(=O)N1CCC2(O)CCCCC2C1 (stereo not given)	94%	105% (inactive)	94% (inactive)	90.7% (inactive)	94.5% (inactive)	5.91% (inactive)	88.6%	94.5%	-3.2% (inactive)	-1.8% (inactive)
CC(=O)Nc1ccc(NS(=O)(=O)C(F)(F)F)cc1	82.5%	97% (inactive)	82.5% (inactive)	93.9% (inactive)	92.6% (inactive)	-3.72% (inactive)	96.3%	92.6%	-2.34% (inactive)	1.48% (inactive)
COCCn1c(COc2ccc(Cl)cc2)nnc1SCC(N)=O	85.5%	84.5% (inactive)	85.5% (inactive)	98.8% (inactive)	109% (inactive)	18.1% (inactive)	90.8%	109%	-5.41% (inactive)	2.54% (inactive)
CCCn1c(SCC(=O)N2CCc3ccccc3C2)nc2c1c(=O)n(C)c(=O)n2C	78.5%	128% (inactive)	78.5% (inactive)	91.2% (inactive)	84.9% (inactive)	2.96% (inactive)	81.9%	84.9%	0.26% (inactive)	9% (inactive)
N#Cc1c(-c2ccccc2)nc(SCc2nc(N)nc(N3CCCCC3)n2)[nH]c1=O	90.5%	86.5% (inactive)	90.5% (inactive)	81.5% (inactive)	99.9% (inactive)	-2.35% (inactive)	102%	99.9%	-6% (inactive)	5.08% (inactive)
CCCOc1ccc([C@@H]2C3CN(C(=O)OCC)CC=C3C(C#N)=C(N)C2(C#N)C#N)cc1OC (stereo not given in full)	88%	40% (active)	88% (inactive)	85.2% (inactive)	63.4% (inactive)	-11.8% (inactive)	75.2%	63.4%	-7.03% (inactive)	0% (inactive)
CCCCC(O)(C(NC=O)C(=O)OC)C(F)(F)F (stereo not given)	95.5%	85% (inactive)	95.5% (inactive)	108% (inactive)	99.4% (inactive)	3.77% (inactive)	95.7%	99.4%	-2.27% (inactive)	7.58% (inactive)
